Assay [1] can be described thus: Antiinflammatory activity in rat polymorphonuclear leukocytes assessed as inhibition of platelet-activating factor-induced glucuronidase release at 10 uM preincubated for 15 mins before challenge by spectrophotometry. The assay is classed as functional.
For assay [2], the target named is T1, Tyrosine-protein phosphatase non-receptor type 1 (Homo sapiens) (UniProt P18031).
T1 sequence (whole entry): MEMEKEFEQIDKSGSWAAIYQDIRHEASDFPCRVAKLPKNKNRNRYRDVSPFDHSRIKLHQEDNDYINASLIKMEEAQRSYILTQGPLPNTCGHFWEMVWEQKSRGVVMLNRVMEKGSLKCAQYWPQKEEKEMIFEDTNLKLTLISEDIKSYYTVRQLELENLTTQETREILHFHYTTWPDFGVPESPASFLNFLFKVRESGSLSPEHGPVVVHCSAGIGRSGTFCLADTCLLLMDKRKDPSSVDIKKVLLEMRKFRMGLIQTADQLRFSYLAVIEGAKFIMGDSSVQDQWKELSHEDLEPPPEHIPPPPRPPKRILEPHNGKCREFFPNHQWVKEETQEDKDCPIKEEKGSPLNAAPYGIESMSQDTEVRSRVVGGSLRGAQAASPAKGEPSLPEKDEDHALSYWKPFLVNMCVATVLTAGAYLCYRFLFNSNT
Put plainly: Inhibition of GST-tagged human PTP1B PTPase activity using p-NPP as substrate at 10 uM after 10 mins by spectrophotometry.

Assay [3] concerns HCT-8. Put plainly: Cytotoxicity against human HCT8 cells at 10 uM after 96 hrs by MTT assay. The assay is classed as functional, cell-based. (In general: Formazan colour is commonly taken as a measure of viable cells.)
Assay [4] deals with PC-12. The assay is described as follows: Neuroprotective activity against glutamate-induced neurotoxicity in rat PC12 cells at 10 uM preincubated for 24 hrs prior challenge measured after 24 hrs by MTT assay. The format is functional, cell-based.
The test system of assay [5] is Liver microsomes. The assay is described as follows: Antioxidant activity against Fe2+-cystine induced lipid peroxidation in rat liver microsomes at 10 uM. The format is functional. To be noted: Microsome. Background: Liver microsomes are a subcellular fraction often used to study metabolism.
Assay [6] has as its target Signal transducer and activator of transcription 3 (Homo sapiens) (UniProt P40763). Put plainly: Inhibition of STAT-3 activity in HELF cells at 10 uM. The assay is classed as cell-based. In a few lines:
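HELF cells grown in DMEM with 10% FCS under humidified 5% CO2, transfected with pSTAT-3-TA-luc firefly luciferase reporter plasmid by lipofectamine 2000. After 24 h, treated in 5% FBS with compound or DMSO for 24 h. Luciferase activity read in cell lysates by luminometer; activity expressed relative to DMSO-treated transfected cells set at 100%.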

For assay [7], the system named is Human immunodeficiency virus 1. Put plainly: Antiviral activity against HIV1 infected in 293T cells at 10 uM pretreated for 15 mins prior infection measured after 48 hrs by luciferase reporter gene assay. The format is functional, organism-based. Background: A reporter such as luciferase makes a cellular process visible.
Assay [8] concerns A549. Put plainly: Cytotoxicity against human A549 cells at 10 uM after 96 hrs by MTT assay. The assay is classed as functional, cell-based.
Assay [9] concerns MCF7. The assay is described as follows: Cytotoxicity against human MCF7 cells at 10 uM after 96 hrs by MTT assay. The assay is classed as functional, cell-based.
Assay [10] deals with BGC-823. The assay is described as follows: Cytotoxicity against human BGC823 cells at 10 uM after 96 hrs by MTT assay. The format is functional, cell-based.
Assay [11] deals with KETR3. Put plainly: Cytotoxicity against human Ketr3 cells at 10 uM after 96 hrs by MTT assay. The assay is classed as functional, cell-based.
Assay [12] deals with Bel-7402. Put plainly: Cytotoxicity against human Bel7402 cells at 10 uM after 96 hrs by MTT assay. The assay is classed as functional, cell-based.

Here are results for 4 molecules from ChEMBL document CHEMBL1926618, “Homosecoiridoids from the flower buds of Lonicera japonica” (2011).

The source made the active and inactive calls. The rule behind the calls is not given here.

Sequence of Signal transducer and activator of transcription 3 (Homo sapiens) (P40763 whole entry): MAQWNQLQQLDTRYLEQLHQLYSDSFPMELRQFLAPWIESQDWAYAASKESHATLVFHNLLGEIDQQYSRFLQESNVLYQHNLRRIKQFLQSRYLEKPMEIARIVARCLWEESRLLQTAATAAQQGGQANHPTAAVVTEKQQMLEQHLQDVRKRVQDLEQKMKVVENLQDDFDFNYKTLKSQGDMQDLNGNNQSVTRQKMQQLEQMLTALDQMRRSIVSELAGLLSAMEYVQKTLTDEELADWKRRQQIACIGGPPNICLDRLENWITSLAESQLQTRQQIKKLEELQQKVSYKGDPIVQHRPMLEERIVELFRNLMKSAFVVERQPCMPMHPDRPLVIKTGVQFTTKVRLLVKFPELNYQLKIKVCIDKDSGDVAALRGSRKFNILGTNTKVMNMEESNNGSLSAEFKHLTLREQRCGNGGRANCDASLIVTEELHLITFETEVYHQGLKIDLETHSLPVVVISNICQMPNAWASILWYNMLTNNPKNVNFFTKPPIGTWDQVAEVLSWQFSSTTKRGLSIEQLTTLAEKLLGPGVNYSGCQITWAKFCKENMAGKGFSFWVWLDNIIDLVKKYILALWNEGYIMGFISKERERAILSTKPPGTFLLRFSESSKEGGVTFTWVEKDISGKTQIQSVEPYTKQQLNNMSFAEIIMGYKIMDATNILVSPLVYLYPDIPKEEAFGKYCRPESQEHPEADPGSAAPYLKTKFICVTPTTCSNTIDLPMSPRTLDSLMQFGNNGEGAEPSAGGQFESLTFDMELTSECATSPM

A word on the inhibition: it is the relative decrease from the control value, in per cent. As to `C=C[C@H]1[C@H](O[C@@H]2O[C@H](CO)[C@@H](O)[C@H](O)[C@H]2O)OC=C(C(=O)O)[C@H]1C[C@H]1OC(=O)C(O)=C1c1ccccc1` [LONIPHENYRUVIRIDOSIDE D], in [1], the inhibition at 10 µM was below 30%. Also, the inhibition result in assay [2] is “inactive”. Moreover, the result in [3], in [4], in [5], in assay [7], in assay [8] and in [9] was inactive. Moreover, the outcome in assay [10], in assay [11] and in assay [12] was inactive. The inhibition in assay [6] worked out at 48.8%.
Consider `C=C[C@H]1[C@H](O[C@@H]2O[C@H](CO)[C@@H](O)[C@H](O)[C@H]2O)OC=C2C(=O)O[C@H](/C(=C(/O)C(=O)O)c3ccccc3)C[C@@H]21` [LONIPHENYRUVIRIDOSIDE C], for which, in assay [1], the inhibition at 10 µM is below 30%. The inhibition entry in assay [2] was “inactive”. Also, the result in [3], in [4], in [5], in assay [7], in assay [8] and in assay [9] was inactive. Moreover, the result in assay [10], in assay [11] and in assay [12] was inactive. Further, the inhibition in [6] turned out to be 30.9%.
Take `O=C(O)C1=CO[C@@H](O[C@@H]2O[C@H](CO)[C@@H](O)[C@H](O)[C@H]2O)[C@H]2[C@@H]1C[C@@H]1C[C@H]2OC=C1c1ccccc1` [LONIPHENYRUVIRIDOSIDE A]: the inhibition at 10 µM in assay [1] is below 30%. Also, the inhibition result in [2] was “inactive”. The result in assay [3], in assay [4], in assay [5], in assay [7], in assay [8] and in assay [9] was inactive. The outcome in assay [10], in assay [11] and in assay [12] was inactive. Besides, the inhibition in assay [6] came to 45.7%.
Take `C=C[C@H]1[C@H](O[C@@H]2O[C@H](CO)[C@@H](O)[C@H](O)[C@H]2O)OC=C2C(=O)O[C@@H](/C(=C(/O)C(=O)O)c3ccccc3)C[C@H]21` [LONIPHENYRUVIRIDOSIDE B]: the inhibition at 10 µM in assay [1] is below 30%. Further, in assay [2], the inhibition result is “inactive”. The outcome in assay [3], in assay [4], in [5], in [7], in [8] and in [9] was inactive. Further, the result in assay [10], in assay [11] and in assay [12] was inactive. In assay [6], this molecule registered an inhibition of 25.8%.
